The values that follow come from ChEMBL document CHEMBL1154704, “Synthesis, anti-HCV, antioxidant, and peroxynitrite inhibitory activity of fused benzosuberone derivatives” (Eur J Med Chem, 2010).

Converted amounts (≈) assume the structure as drawn.

Test [1] is described as follows: Inhibition of peroxynitrite-induced 3-nitrotyrosin formation by HPLC. Format: functional. The procedure, abridged: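 Equimolar tyrosine and peroxynitrite with compound at increasing concentrations in 100 mM phosphate buffer pH 7.4, 37 °C for 15 min. Peroxynitrite stock quantified at 302 nm (ε 1670 cm⁻¹ M⁻¹), held on ice ≤30 min after thawing. 3-Nitrotyrosine measured by HPLC; control peroxynitrite plus tyrosine; mean ± SD of 3 independent experiments.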

The subject of test [2] is Radical scavenging activity. In words: Antioxidant activity assessed as DPPH radical scavenging activity by microplate reader assay. Format: functional. More on the design: concentration or dose not given beside the values. The procedure, abridged: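 Compounds or ascorbic acid standard added to DPPH radical in methanol, ratio 1:9; incubated dark 37 °C 30 min; absorbance decrease read at 515 nm on plate reader. Blank of DMSO plus DPPH; solvent control taken as 0% scavenging. Triplicate; reported as % decrease in DPPH absorbance, mean ± SD.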

Another test deals with Hepatitis C virus. In words: Antiviral activity HCV in replicon cells assessed as inhibition of NS3-4A protease activity by RT-PCR. Format: functional, Hepacivirus hominis. In a few lines: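 Replicon cells seeded at 1×10⁴/well; next day incubated at 37 °C with serially diluted agents in DMEM + 2% FBS + 0.5% DMSO for the indicated period. Total RNA extracted, HCV RNA copy number by quantitative RT-PCR; five replicates per point; ribavirin control. Cytotoxicity by MTS viability in same settings; Huh-7 1×10⁴ or HepG2 4×10⁴ cells/well.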

The compound `N#Cc1cc2c([nH]c1=O)-c1ccccc1CCC2` yielded an IC50 in test [1] of 291 µM. Further, in test [2], the Activity was 27.4%. Also, in the test on Hepatitis C virus, the MIC worked out at 4.45 µg/mL (≈ 18.8 µM).
Consider `O=C1O[C@H]([C@@H](O)CO)C(O)=C1O`, for which the Activity in test [2] was determined as 79%.
On to `NC(=O)c1ncn([C@@H]2O[C@H](CO)[C@@H](O)[C@H]2O)n1` [RIBAVIRIN], for which, in the test on Hepatitis C virus, the MIC was 16.1 µg/mL (≈ 66.1 µM).
For the compound `c1ccc2c(c1)CCCc1ccc(-c3ccc4ccccc4c3)nc1-2`, 170 µM corresponded to half-maximal inhibition in test [1] (IC50). In addition, the Activity in test [2] amounted to 54.2%. The MIC in the test on Hepatitis C virus was determined as 5.98 µg/mL (≈ 18.6 µM).
For `c1ccc2c(c1)CCCc1cnoc1-2`, in test [1], the IC50 is 149 µM. Besides, the Activity in test [2] worked out at 44.1%. For the same compound, the MIC with Hepatitis C virus was 7.66 µg/mL (≈ 41.4 µM).
For `CC(=O)c1cc2c(nc1C)-c1ccccc1CCC2`, 158 µM corresponded to half-maximal inhibition in test [1] (IC50). Also, the Activity in test [2] is 37.2%. For the same compound, the MIC in the test on Hepatitis C virus turned out to be 7.09 µg/mL (≈ 28.2 µM).
Take `c1ccc2c(c1)CCCc1c[nH]nc1-2`: in test [1], the IC50 was 277 µM. Further, in test [2], the Activity was found to be 45.4%. Further, in the test on Hepatitis C virus, the MIC came to 6.22 µg/mL (≈ 33.8 µM).
Take `c1ccc2c(c1)CCCc1cnc3nc4ccccc4n3c1-2`: the half-inhibitory concentration (IC50) in test [1] is 342 µM. Also, the Activity in test [2] amounted to 28.2%. Also, the MIC in the test with Hepatitis C virus stood at 6 µg/mL (≈ 21 µM).
Taken in the same sequence, the figures for `c1ccc2c(c1)CCCc1cnc3ncnn3c1-2` were 315 µM, 27.7% and 2.21 µg/mL (≈ 9.35 µM).
In turn, `Cc1c(C)c2c(c(C)c1O)CCC(C)(C(=O)O)O2` (configuration not stated) [TROLOX] yielded an IC50 in test [1] of 58.4 µM.
In the case of `O=c1cc(-c2ccccc2)nc2n(-c3ccccc3)nc(-c3ccc4c(n3)-c3ccccc3CCC4)n12`, the half-inhibitory concentration (IC50) in test [1] came to 349 µM. For the same compound, the Activity in test [2] amounted to 40%. For the same compound, the MIC in the test on Hepatitis C virus worked out at 1.15 µg/mL (≈ 2.39 µM).
With `CN(C)/C=C1\CCCc2ccccc2C1=O`, the 50% inhibitory concentration (IC50) in test [1] came out at 146 µM. Moreover, the Activity in test [2] is 57.9%.
As for `CCOC(=O)c1cc2c(nc1C)-c1ccccc1CCC2`, the IC50 in test [1] came out at 329 µM. In addition, the Activity in test [2] turned out to be 54.4%. Moreover, the MIC with Hepatitis C virus turned out to be 3.58 µg/mL (≈ 12.7 µM).
